The source of these data is ChEMBL document CHEMBL3632541, “Synthesis, antileishmanial activity and cytotoxicity of 2,3-diaryl- and 2,3,8-trisubstituted imidazo[1,2-a]pyrazines” (Eur J Med Chem, 2015).

In series [1] the test system is Leishmania major. Description: Antileishmanial activity against promastigote form of Leishmania major MHOM/IL/81/BNI after 96 hrs by spectrofluorimetric micromethod. Format: functional, organism-based.
Series [2] relates to Leishmania major. Briefly: Antileishmanial activity against amastigote form of Leishmania major MHOM/IL/81/BNI amastigote in Balb/c mouse peritoneal macrophages after 4 days by May-Grunwald-Giemsa staining-based microscopic analysis. Format: functional, organism-based. Conditions: 96 h. Put shortly:
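Peritoneal macrophages from Balb/c mice, 1.5 10⁵ cell/mL in RPMI 1640 + 15% FBS, left 24 h on glass slides (37 °C, 5% CO₂), then infected 24 h with stationary-phase promastigotes (1.5 × 10⁶/mL). Washed cultures exposed to 100, 10, 1 and 0.1 µM for 4 days. Fixed with methanol, Giemsa-stained. Amastigotes counted in 100 macrophages per duplicate well; IC50 from amastigotes/macrophage. Done twice.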

A short description of series [3]: Cytotoxicity against BALB/c mouse peritoneal macrophages assessed as cell viability after 48 hrs by trypan blue dye exclusion method. The note with it: Peritoneal macrophage cell. Format: cell-based.
The nature of series [4]: Therapeutic index, ratio of IC50 for BALB/c mouse peritoneal macrophages to IC50 for promastigote form of Leishmania major (MHOM/IL/81/BNI). Conditions: read-out: Ratio IC50.
A short description of series [5]: Cytotoxicity against BALB/c mouse 3T3 clone A31 cells after 48 hrs by SRB assay method. Format: cell-based. The note with it: A31, 48 h. Put shortly: (§1)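 Cells plated in growth medium and allowed to attach 24 h (37 °C, 5% CO₂). Time-zero plate fixed with TCA. Serial 4-fold dilutions added for 48 h. Cells fixed with cold TCA, stained with 0.2% SRB, dye solubilized in 10 mM Tris pH 10.5, absorbance read at 510 nm. GI50 is 50% absorbance reduction versus solvent controls, by linear regression. K562 counted by Coulter counter instead. 5-FU reference.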

The nature of series [6]: Therapeutic index, ratio of IC50 for BALB/c mouse 3T3 clone A31 cells to IC50 for promastigote form of Leishmania major (MHOM/IL/81/BNI). Format: cell-based. The note with it: read-out: Ratio IC50.
The nature of series [7]: Therapeutic index, ratio of IC50 for BALB/c mouse peritoneal macrophages to IC50 for amastigote form of Leishmania major (MHOM/IL/81/BNI) in BALB/c mouse peritoneal macrophages. The note with it: read-out: Ratio IC50.
A short description of series [8]: Inhibition of native porcine brain CK1 delta/epsilon using RRKHAAIGpSAYSITA as substrate and [gamma-33P]ATP after 30 mins by scintillation counting. Details: species or system Sus scrofa. Put shortly:
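Native porcine brain CK1δ/ε, in threefold-diluted buffer A (25 mM Mops pH 7.2, 15 mM MgCl₂, 5 mM EGTA, 1 mM DTT, phosphatase inhibitors). 25 μM CKS peptide substrate, 15 μM [γ-³³P]ATP, 30 min at 30 °C. Stopped on P81 paper, washed in 1% phosphoric acid, counted by scintillation. Blank subtracted; activity as % of the no-inhibitor value; DMSO controls.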

A short description of series [9]: Inhibition of Leishmania major CK1.2 using RRKHAAIGpSAYSITA as substrate and [gamma-33P]ATP after 30 mins by scintillation counting. The gist of the method:
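Recombinant His-tagged L. major CK1.2 from E. coli, purified on cobalt beads. Assayed as for the porcine enzyme: CKS peptide substrate, 15 μM [γ-³³P]ATP, 30 min at 30 °C, P81 capture and scintillation counting. Activity as % of the no-inhibitor value.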

Series [10] can be described thus: Cytotoxicity against human H460 cells assessed as growth inhibition after 48 hrs by SRB assay method. Format: cell-based, NCI-H460. Put shortly:
as §1

Series [11] is described as follows: Cytotoxicity against human HuTu 80 cells assessed as growth inhibition after 48 hrs by SRB assay method. Type of series: cell-based, HuTu80. The gist of the method:
as §1
Background: Sulforhodamine B stains cellular protein and so reports cell mass.

A short description of series [12]: Cytotoxicity against human DU145 cells assessed as growth inhibition after 48 hrs by SRB assay method. Format: cell-based, DU-145. Put shortly:
as §1

A short description of series [13]: Cytotoxicity against human MCF7 cells assessed as growth inhibition after 48 hrs by SRB assay method. Type of series: cell-based. The gist of the method:
as §1

Series [14] in a line: Cytotoxicity against human M14 cells assessed as growth inhibition after 48 hrs by SRB assay method. Format: cell-based. The gist of the method: as §1
Series [15] in a line: Cytotoxicity against human HT-29 cells assessed as growth inhibition after 48 hrs by SRB assay method. Type of series: cell-based. Put shortly: as §1
The subject of the next series is Leishmania amazonensis. Briefly: Antileishmanial activity against axenic amastigote stage of Leishmania amazonensis MHOM/BR/76/LTB-012 by MTT method. Type of series: functional, organism-based. Put shortly:
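Axenic amastigotes, grown in MAA/20 medium at 32 ± 1 °C. IC50 by MTT micromethod; compounds from 10 mM DMSO stocks, DMSO ≤1% final.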
A general note: Formazan colour is commonly taken as a measure of viable cells.

A short description of series [16]: Cytotoxicity against human K562 cells assessed as growth inhibition after 48 hrs by Coulter counter cell counting.

In brackets after ≈: the same amount, converted by molar mass. Activity calls are given as the source filed them. The calls are words filed in the database; no cut-off is given here.

Usually IC50 stands for the midpoint of a concentration-inhibition curve. As a reminder, the GI50 is the concentration giving 50% growth inhibition.

As to `CN(C)c1nccn2c(-c3ccncc3)c(-c3ccccc3)nc12`, the IC50 was found to be 31.3 µM in the series on Leishmania major [1]; 9400 nM in the series with Leishmania major [2]; 144 µM in series [3]; 155 µM in series [5]; 2400 nM in series [8]; 480 nM in [9]. Also, the selectivity ratio in [4] amounted to 4.6; in [6], 5; in series [7] it was 15.3. The GI50 at 48 h was determined as 70 µg/mL (≈ 222 µM) in [10]; 50 µg/mL (≈ 159 µM) in series [11]; 90 µg/mL (≈ 285 µM) in series [12]; 32 µg/mL (≈ 101 µM) in [13]; 84 µg/mL (≈ 266 µM) in [14]; 56 µg/mL (≈ 178 µM) in [15]. In addition, the GI50 at 48 h in [16] came out at 48 µg/mL (≈ 152 µM). Further, in the series with Leishmania amazonensis, the result was inactive.

As for `CN(C)c1nccn2c(-c3ccncc3)c(-c3ccc(F)cc3)nc12`, the IC50 with Leishmania major [1] is 6.4 µM; in the series on Leishmania major [2], 800 nM; in [3] it was 42 µM; in [5], above 375 µM; in series [8], 2100 nM; in [9], 990 nM. Further, the selectivity ratio is 6.6 in series [4], above 58.6 in series [6] and 52.5 in series [7]. Besides, the GI50 at 48 h in [10] is above 125 µg/mL; in [11] it was 77 µg/mL (≈ 231 µM); in series [12] it was above 125 µg/mL; in series [13] it was 52 µg/mL (≈ 156 µM); in [14], above 125 µg/mL; in series [15], above 125 µg/mL. The GI50 at 48 h in series [16] was above 125 µg/mL. The outcome in the series with Leishmania amazonensis was inactive.

As for `Fc1ccc(-c2nc3c(NCCN4CCOCC4)nccn3c2I)cc1`, the IC50 with Leishmania major [1] was 2.8 µM; in the series with Leishmania major [2], 200 nM; in [3] it was 93.2 µM; in [5], above 268 µM; in series [8], above 10000 nM; in series [9] it was above 10000 nM. Also, the selectivity ratio is 33.3 in [4], above 95.6 in series [6] and 466 in series [7]. For the same molecule, the GI50 at 48 h in series [10] is above 125 µg/mL; in [11], 73 µg/mL (≈ 156 µM); in [12], above 125 µg/mL; in [13] it was above 125 µg/mL; in series [14], above 125 µg/mL; in [15], above 125 µg/mL. In series [16], the GI50 at 48 h is above 125 µg/mL. The result in the series with Leishmania amazonensis was inactive.
